Data published in ChEMBL document CHEMBL1145798, “Deoxyribonucleoside 2'- or 3'-mixed disulfides: prodrugs to target ribonucleotide reductase and/or to inhibit HIV reverse transcription” (J Med Chem, 2003).
Calls of active or inactive are those of the source. The rule behind the calls is not given here.

Key:
[1] = system: Human immunodeficiency virus 1; test: Effective concentration against cytopathicity of HIV-1 strain (HTLV IIIB) in CEM cell line; type: functional, organism-based; settings: Human immunodeficiency virus 1, CCRF-CEM
Procedure, shortened: (§1)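 HIV-1 or HIV-2 (ROD) infected CEM cell cultures. EC50 is the compound concentration that protects cells against virus-induced cytopathicity by 50%.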

L1210 = test: Antiproliferative activity was determined against murine leukemia cells (L1210); type: functional, cell-based; settings: Mus musculus
Procedure, shortened: (§2)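 Cytostatic assay on proliferating cell cultures (human CEM, Molt4/C8; murine L1210, FM3A). IC50 is the compound concentration that inhibits cell proliferation by 50%.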

CCRF-CEM [2] = test: Antiproliferative activity was determined against human T-lymphocyte cells-CEM; type: functional, cell-based; procedure, shortened: as §2
[3] = system: Human immunodeficiency virus 2; test: Effective concentration against cytopathicity of HIV-2 strain (ROD) in CEM cell line; type: functional, organism-based; settings: Human immunodeficiency virus 2, CCRF-CEM; procedure, shortened: as §1
MOLT-4 = test: Antiproliferative activity was determined against human T-lymphocyte cells -Molt4/C8; type: functional, cell-based; procedure, shortened: as §2
FM3A = test: Antiproliferative activity was determined against murine mammary carcinoma cells (FM3A); type: functional, cell-based; settings: Mus musculus; procedure, shortened: as §2
[4] = system: Human immunodeficiency virus 1; test: Inhibitory activity against HIV-1 strain (HTLV IIIB) in MT-4 cell line; type: functional; settings: Human immunodeficiency virus 1, MT4; read-out: ED50 (the source's name)
FM3A (Mus musculus) = test: Antiproliferative activity was determined against murine mammary carcinoma cells (FM3A)
MOLT-4 (Homo sapiens) = test: Antiproliferative activity was determined against human T-lymphocyte cells -Molt4/C8
MT4 [5] = test: Effective dose against HIV-1 strain (HTLV IIIB) in infected MT-4 cell line; type: functional; settings: Homo sapiens, read-out: ED50 (the source's name)
MT4 [6] = test: Cytotoxicity towards infected MT-4 cell line; type: functional; settings: Homo sapiens, read-out: CD50 (the source's name)
MT4 [7] = test: Effective dose against HIV-1 strain (HTLV IIIB) in MT-4 cell line; Not active; type: functional, cell-based; settings: Homo sapiens
CCRF-CEM [8] = test: Cytotoxicity was determined towards CEM/SS cells (MTT); type: functional; settings: Homo sapiens
Procedure, shortened: (§3)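 Cytotoxicity in CEM/SS cells measured by MTT read-out, reported as CC50.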

CCRF-CEM [9] = test: Cytotoxicity was determined towards CEM/SS cells using MTT assay; type: functional; settings: Homo sapiens; procedure, shortened: as §3
CCRF-CEM [10] = test: Concentration required to lower intracellular dATP levels in CEM/SS cells; type: functional, Homo sapiens
Procedure, shortened: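 CEM/SS cells exposed for 24 h at 37 °C across a dose range, then counted. dATP was measured in methanolic cell extracts by an enzymatic assay, elongation of radiolabeled oligonucleotide primers annealed to complementary templates, expressed per million viable cells. IC(dATP-50) is the concentration that depletes intracellular dATP by 50%. Mean ± SD of at least two independent experiments.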

| SMILES | EC50 [1] [µM] | IC50 (L1210) [µM] | IC50 (CCRF-CEM [2]) [µM] | EC50 [3] [µM] | IC50 (MOLT-4) [µM] | IC50 (FM3A) [µM] | EC50 [4] [µM] | IC50 (FM3A (Mus musculus)) [µM] | IC50 (MOLT-4 (Homo sapiens)) [µM] | EC50 (MT4 [5]) [µM] | CC50 (MT4 [6]) [µM] | NA (MT4 [7]) | CC50 (CCRF-CEM [8]) [µM] | CC50 (CCRF-CEM [9]) [µM] | ICdATP-50 (CCRF-CEM [10]) [µM] |
| --- | --- | --- | --- | --- | --- | --- | --- | --- | --- | --- | --- | --- | --- | --- | --- |
| CSS[C@H]1C(O)[C@@H](CO)O[C@H]1n1ccc(=O)[nH]c1=O (stereo partly drawn) | > 65 | 320 | 160 | > 65 | 220 | > 650 | – | – | – | – | – | – | – | – | – |
| Nc1ccn([C@H]2C[C@H](S)[C@@H](CO)O2)c(=O)n1 | – | – | – | – | – | – | 20 | – | – | – | – | – | – | – | – |
| C[C@H](Cn1cnc2c(N)ncnc21)OCP(=O)(O)O [TENOFOVIR ANHYDROUS] | 4.2 | > 350 | > 350 | 3 | > 350 | > 350 | – | – | – | – | – | – | – | – | – |
| Cc1cn([C@H]2C[C@H](S)[C@@H](CO)O2)c(=O)[nH]c1=O | > 390 | > 770 | > 770 | > 390 | – | – | – | > 770 | > 770 | – | – | – | – | – | – |
| Cc1cn([C@H]2C[C@H](N=[N+]=[N-])[C@@H](CO)O2)c(=O)[nH]c1=O [ZIDOVUDINE] | 0.004 | – | > 375 | – | > 375 | – | – | – | – | – | – | – | – | – | – |
| Cc1cn([C@H]2C[C@H](SS[C@H]3C[C@H](n4cc(C)c(O)nc4=O)O[C@@H]3CO)[C@@H](CO)O2)c(=O)nc1O | 50 | > 390 | > 390 | 60 | 325 | > 390 | – | – | – | 16 | 34 | inactive | – | – | – |
| CSS[C@H]1C[C@H](n2cc(C)c(=O)[nH]c2=O)O[C@@H]1CO | 10 | 37 | 155 | 37 | 25 | 280 | – | – | – | – | – | – | 120 | – | – |
| CSS[C@H]1C(O)[C@@H](CO)O[C@H]1n1ccc(N)nc1=O (stereo partly drawn) | > 65 | 350 | 82 | > 65 | 255 | > 650 | – | – | – | – | – | – | – | 330 | 50 |
| CCCSS[C@H]1C(O)[C@@H](CO)O[C@H]1n1ccc(N)nc1=O (stereo partly drawn) | – | – | – | – | – | – | – | – | – | – | – | – | – | – | 50 |
| Nc1ccn([C@@H]2O[C@H](CO)C(O)[C@@H]2S)c(=O)n1 (stereo partly drawn) | > 340 | 670 | 305 | > 340 | 650 | > 675 | – | – | – | – | – | – | – | – | – |
